NF-kB expr up – activators of NF-kB expression in neurons, primary screen, cell-based, HTS | human neuronal cells, NF-kB reporter expression; hits give high values | fold change at 12.5 µM | actives 1.6% (n = 190,000); in the data active = fold change above about 3.3
STAT1 inh – STAT1 signaling inhibitors, primary screen, cell-based, HTS, luciferase reporter; NIH 3T3 STAT1-luciferase reporter, IFN-gamma, luminescence; inhibition, % at 5.5 µM; actives 0.35% (n = 200,000); AID 920, 2007;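 active = inhibition above a set limit, the mean inhibition across all tested compounds plus 3 SD, cut at about 34% in these data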;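 also: 0% = IFN-gamma with DMSO and 100% = IFN-gamma with 300 µM nifuroxazide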
STAT3 blocker – IL-6 driven STAT3 reporter inhibitors, primary screen, U3A cells, luciferase, luminescence, MLSCN library. IL-6 STAT3-luciferase reporter; host cell line lacks STAT1. inhibition, % at 5.5 µM. actives 0.89% (n = 190,000);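 active = inhibition above the mean inhibition across all screened compounds plus 3 SD, cut at about 44% in these data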;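 also: 0% = DMSO only wells and 100% = 100 µM nifuroxazide control wells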
STAT1 act – STAT1 signaling activators, primary screen, cell-based, HTS, luciferase reporter | AID 932, 2007 | NIH 3T3 STAT1-luciferase reporter, IFN-gamma, luminescence; 100% = IFN-gamma alone, no compound | activation (% of control), % at 5.5 µM | actives 2.6% (n = 200,000);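 active = activation above the screen-wide mean activation plus 3 SD, cut at about 130% in these data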;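 also: raw ratio to IFN-gamma control signal so 100% means no change and 0% no light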
APP 5'UTR act – activators of APP 5'UTR luciferase reporter, primary screen, SH-SY5Y cells; actives 1% (n = 190,000); SH-SY5Y APP 5'UTR luciferase reporter, luminescence; zero percent = DMSO vehicle wells; AID 1276, 2008; activation, % at 2 µM;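 active = activation above a set limit, based on mean plus 3 SD of controls, cut at about 140% in these data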
STAT3 act – IL-6 driven STAT3 reporter potentiators, primary screen, U3A cells, luciferase, luminescence, MLSCN library; IL-6 STAT3-luciferase reporter; 100% = signal with IL-6 EC80 alone; activation (% of control), % at 5.6 µM; actives 0.91% (n = 190,000);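 active = activation above the screen-wide mean of compound activation plus 3 SD, cut at about 130% in these data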;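 also: 0% = background luminescence of wells with medium and substrate only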
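Material: STAT3-luciferase reporter U3A cells; Probe or stimulus: IL-6 (33 ng/mL); Incubation: compound pre-incubation 1 h before IL-6, then 6 h stimulation at 37 °C; Technique: luminescence from STAT3-driven luciferase reporter; Evaluation: % activation versus median of IL-6-stimulated wells; Controls: IL-6-only high control.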
Numbers without * were called inactive; . = no result shown; ! = a repeat was not active. Compounds with a hit are over-represented: about 5.1% of the library has one in this group of screens.

SMILES	NF-kB expr up	STAT1 inh	STAT3 blocker	STAT1 act	APP 5'UTR act	STAT3 act
CCCC(C)NC(=O)COc1ccc(Sc2ccc(OCC(=O)NC(C)CCC)cc2)cc1 (stereo not drawn)	1.01	8.3	2.5	92.5	13.3	100.9
Cc1ccc(NC(=O)COC(=O)c2ccco2)cc1	1.05	-5.4	2.0	103.0	14.6	101.3
Cc1ccc2c(COC(=O)CNC(=O)c3ccccc3)cc(=O)oc2c1	1.05	-4.2	-3.4	106.2	19.0	100.7
COc1cc(OC)cc(C(=O)Nn2cc(C(=O)Nc3ccccc3F)c3ccccc3c2=O)c1	1.48	19.5	-46.0	83.6	-12.7	134.1*
O=C(Nc1cc(Cl)ccc1O)c1snnc1-c1ccccc1	0.39	-4.3	2.2	103.9	-18.9	100.4
CC(C)c1nnc(NC(=O)c2cccc(NC(=O)C(F)(F)F)c2)s1	1	-45.0	-2.8	138.3*	65.1	103.5
N#C/C(=N\Nc1ccc(F)cc1)C(=N)N1CCCCCC1	7.72*	-55.3	20.2	150.1*	185.2*	84.8
C/C(=N\Nc1nc2ccccc2[nH]1)c1ccc2c(c1)OCO2	1.25	13.0	-9.3	87.9	36.2	107.2
COC(c1ccccc1)c1nnc(CCC(=O)N(C)Cc2cccc(-n3cccn3)c2)o1 (stereo not drawn)	2.44	-37.0	-3.5	131.3*	39.2	107.6
N/C(=N\OC(=O)c1ccccc1)c1ccncc1	1.14	-17.6	9.3	114.9	38.4	97.8
O=C1C(C=NCCN2CCOCC2)=C(O)c2ccccc21	1.98	-36.8	-4.8	133.4*	112.3	107.5
Cc1ccc(C(=O)COC(=O)c2cccc(NC(=O)c3ccc([N+](=O)[O-])cc3[N+](=O)[O-])c2)cc1	3.02	43.4*	46.1*	61.2	163.5*	64.9
O=C(Nc1ccc(N2CCOCC2)cc1)c1ccncc1	1.11	-2.9	1.4	97.4	-3.2	100.0
NS(=O)(=O)c1ccc(CCNC(=O)COC(=O)CN2C(=O)C3CCCCC3C2=O)cc1 (stereo not drawn)	1	0.0	5.1	100.6	11.8	96.3
Cc1cc(-c2ccc(N3CCOCC3)cc2)nc2ccccc12	2.9	-32.9	-14.8	129.9*	90.3	112.3
CC1CCN(c2oc(-c3ccccc3Cl)nc2C#N)CC1	3.7*	-24.4	-12.0	120.7	80.5	113.8
C[C@]12CCC(=O)C=C1CC[C@@H]1[C@@H]2[C@@H](O)C[C@@]2(C)[C@H]1CC[C@]2(O)C(=O)COC(=O)CCC(=O)O	1.01	-31.9	9.7	129.0*!	69.6	93.5
COc1ccc(CCNC(=O)Cc2cc(OCc3ccccc3)c(OC)cc2[N+](=O)[O-])cc1OC	1.22	8.1	9.7	92.6	5.1	96.5
COC(=O)c1nc(N)sc1C	1.19	-0.5	5.5	100.1	3.3	98.7
Cc1ccc2nc(-c3ccc(N4C(=N)SC5CS(=O)(=O)CC54)cc3)sc2c1 (stereo not drawn)	1.19	-33.1	-4.5	130.0*	70.7	103.4
COc1cc(-c2nc(CN(C)Cc3nnc(C)o3)c(C)o2)ccc1F	1.11	-4.9	9.7	102.6	-9.5	94.5
CCCNC(=O)C(C)n1c2ccccc2c2nc(=O)cc(C)n21 (stereo not drawn)	1.04	4.8	9.0	95.7	2.5	99.9
O=C1OCC2=C1C(c1ccc(F)cc1)CC(=O)N2c1ccccc1 (stereo not drawn)	0.95	-2.0	5.9	100.4	-13.0	98.6
CCOC(=O)C1C(c2cccs2)NC(=O)N(C)C1(O)C(F)(F)F (stereo not drawn)	1.13	-4.7	2.8	104.3	-10.5	101.0
CC(Sc1nc2ccccc2[nH]1)C(=O)O (stereo not drawn)	0.94	1.7	4.0	98.5	0.4	102.6
SMILES	NF-kB expr up	STAT1 inh	STAT3 blocker	STAT1 act	APP 5'UTR act	STAT3 act
Cc1cc(C)c(C(=O)CSc2nc3ccccc3c(=O)[nH]2)cc1C	1.18	-0.3	8.4	102.0	-4.1	97.1
O=C(O)c1cccc(NC(=S)NC(=O)c2ccc(-c3ccccc3)cc2)c1	3.32*	5.2	30.0	95.7	44.4	75.8
CN(C)Cc1ccccc1Sc1ccc(Br)cc1	1.07	3.5	4.8	96.9	-4.6	99.2
CC(NCC(=O)Nc1cc(S(=O)(=O)N2CCCCCC2)ccc1Cl)c1ccccc1 (stereo not drawn)	0.9	3.6	-7.1	95.5	0.8	113.3
O=[N+]([O-])c1ccc(N=Cc2sc3ccccc3c2O)cc1	1.15	-1.9	-11.2	101.7	24.4	111.8
N=c1sccn1CC(=O)Nc1ccccc1Sc1ccccc1	1.04	7.4	8.4	92.8	5.6	96.3
O=C(Nc1ccccc1F)c1ccc(CSc2ncccn2)cc1	3.08	-42.7	7.1	137.8*	155.1*	100.0
O=C(O)c1ccc(N=NNc2cccc([N+](=O)[O-])c2)cc1	4.07*	-48.2	1.0	142.8*	83.1	101.2
CCCc1cc2c(=O)c(-c3ccccn3)coc2cc1OC	3.86*	-38.8	7.4	135.5*	16.1	98.2
O=C(Nc1ccc(-c2nc3ccccc3o2)cc1)C1CCCO1 (stereo not drawn)	4.24*	-24.4	43.0	140.0*	233.1*	66.8
COc1ccc(N(CCCN2C(=O)c3cccc4cccc(c34)C2=O)C(=O)c2cccnc2)cc1	0.8	1.8	-10.2	97.0	31.2	109.7
COCC(C)n1c(C)cc(C(=O)COC(=O)c2n[nH]c3ccccc23)c1C (stereo not drawn)	0.7	-17.1	19.8	115.8	143.0*	86.8
COCn1c(COc2ccc3ccccc3c2)nc2ccccc21	3.91*	-41.3	-10.3	137.9*	96.1	111.4
Cc1cc(C(=O)CN2C(=O)c3cccc(N)c3C2=O)c(C)n1Cc1cccs1	2.78	-50.9	-43.3	146.8*	.	134.0*
COC(=O)c1ccc(N=NNc2ccc(C(=O)OC)cc2)cc1	3.5*	-53.9	-8.6	148.0*	126.6	106.1
Brc1ccc(-c2nc3ccccc3s2)s1	6.85*	-41.0	3.6	137.4*	114.8	104.6
COc1ccc(/C(N)=N/OC(=O)Cc2cccs2)cc1OC	1.96	-12.2	5.5	110.9	19.9	97.6
O=c1[nH]c(=O)n([C@H]2C[C@H](O)[C@@H](CO)O2)cc1C(F)(F)F	5.41*	-9.7	-0.5	108.8	-58.6	102.6
Cc1ccc(/C=C(\C#N)C(=O)N2CCCC2)c(C)c1	1.44	-5.8	-7.7	104.3	16.9	107.7
